Source: ChEMBL document CHEMBL6134787, “Fexinidazole optimization: enhancing anti-leishmanial profile, metabolic stability and hERG safety” (RSC Med Chem, 2024)
Calls of active or inactive are those of the source. The calls are words filed in the database; no cut-off is given here.

Assays:
Leishmania amazonensis [1] = experiment: Antileishmanial activity against wild type Leishmania amazonensis LV78 promastigotes […] assessed as inhibition of parasite growth incubated for 72 hrs by automatic microtiter plate reader analysis; type: functional, organism-based
Summary of the method: (§1)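 Promastigotes were grown in Schneider's medium (4 mM glutamine, gentamicin, 10% heat-inactivated FBS, pH 6.9, 27 °C). Cells were seeded at 1.5 × 10^5/well and exposed to a concentration series for 72 h at 27 °C.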

Leishmania braziliensis [2] = experiment: Antileishmanial activity against wild type Leishmania braziliensis UA847 promastigotes […] assessed as inhibition of parasite growth incubated for 72 hrs by automatic microtiter plate reader analysis; type: functional, organism-based; summary of the method: as §1
Leishmania major = experiment: Antileishmanial activity against wild type Leishmania major FV1 promastigotes […] assessed as inhibition of parasite growth incubated for 72 hrs by automatic microtiter plate reader analysis; type: functional, organism-based; summary of the method: as §1
Leishmania donovani [3] = experiment: Antileishmanial activity against wild type Leishmania donovani HU3 promastigotes […] assessed as inhibition of parasite growth incubated for 72 hrs by automatic microtiter plate reader analysis; type: functional, organism-based
Leishmania donovani [4] = experiment: Antileishmanial activity against miltefosine resistant Leishmania donovani HU3MILR40 promastigotes […] assessed as inhibition of parasite growth incubated for 72 hrs by automatic microtiter plate reader analysis; type: functional, organism-based
Summary of the method: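 Promastigote (free parasite) assay: Schneider's Drosophila medium with 4 mM glutamine, 25 μg mL−1 gentamicin, 10% heat-inactivated FBS, pH 6.9, 27 °C. 1.5 × 10^5 promastigotes per well exposed to a concentration series for 72 h at 27 °C.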

[5] = Cytotoxicity against mouse L929 cells assessed as inhibition of cell growth incubated for 72 hrs by MTS assay; type: toxicity, cell-based
Summary of the method: (§2)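 Cells in DMEM + 10% heat-inactivated FBS with penicillin/streptomycin at 37 °C, 5% CO2. They were seeded at 1 × 10^4/well and incubated with a concentration series for 72 h at 37 °C. Viability was read by MTS/PMS assay at 490 nm and IC50 derived.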

RAW264.7 = experiment: Cytotoxicity against mouse RAW264.7 cells assessed as inhibition of cell growth incubated for 72 hrs by MTS assay; type: functional, cell-based; settings: RAW264.7, 72 h; summary of the method: as §2
[6] = biological target: T1, Voltage-gated inwardly rectifying potassium channel KCNH2 (Homo sapiens, UniProt Q12809); experiment: Inhibition of human ERG stably overexpressed in HEK293 cells incubated for 30 mins by FLIPR assay; type: toxicity, cell-based; settings: human, hek293, 0.5 h; time 30 min
[7] = Metabolic stability in rat liver microsome assessed as compound remaining at 20 uM measured after 32 mins in presence of NADP and GSH by HPLC analysis; type: ADME; settings: liver microsomes, read-out: Stability
Summary of the method: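 Rat liver microsomes (final 2 mg/mL) in 50 mM phosphate pH 7.4 with 0.3 mM NADP+, 5.3 mM glucose-6-phosphate, G6PDH, 10 mM MgCl2 and 5 mM EDTA. 20 μM compound added at 37 °C. Aliquots at 0, 16 and 32 min were quenched in ice-cold acetonitrile and centrifuged. HPLC peak area at 254/280 nm was expressed relative to 0 min.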

[8] = Metabolic stability in rat liver S9 fraction assessed as compound remaining at 20 uM measured after 32 mins in presence of NADP and GSH by HPLC analysis; type: ADME, subcellular; settings: read-out: Stability
Summary of the method: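 Rat liver S9 (final 4 mg/mL) in 50 mM phosphate pH 7.4 with NADPH-regenerating system (0.3 mM NADP+, 5.3 mM glucose-6-phosphate, G6PDH), 10 mM MgCl2 and 5 mM EDTA. Pre-warmed 10 min at 37 °C, then 20 μM compound and 5.5 μM GSH added. Samples taken at 0, 16 and 32 min were quenched in ice-cold acetonitrile. HPLC (254/280 nm) peak area was expressed relative to 0 min.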

Leishmania amazonensis [9] = experiment: Antileishmanial activity against wild type Leishmania amazonensis LV78 amastigotes infected in mouse peritoneal macrophage assessed as inhibition of parasite growth incubated for 72 hrs by giemsa staining based analysis; type: functional, organism-based
Summary of the method: (§3)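 Mouse peritoneal macrophages (1 × 10^5/well on coverslips, DMEM + 10% heat-inactivated FBS, penicillin/streptomycin) adhered overnight at 37 °C, 5% CO2. They were infected overnight with late-log promastigotes at a 20:1 parasite:macrophage ratio. Cells were then treated with compound for 72 h at 37 °C and Giemsa-stained. Amastigotes per 100 macrophages were counted to derive IC50; mean ± SD of 3–4 independent experiments.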

Leishmania braziliensis [10] = experiment: Antileishmanial activity against wild type Leishmania braziliensis UA847 amastigotes infected in mouse peritoneal macrophage assessed as inhibition of parasite growth incubated for 72 hrs by giemsa staining based analysis; type: functional, organism-based; summary of the method: as §3
Leishmania donovani [11] = experiment: Antileishmanial activity against wild type Leishmania donovani HU3 amastigotes infected in mouse peritoneal macrophage assessed as inhibition of parasite growth incubated for 72 hrs by giemsa staining based analysis; type: functional, organism-based
Summary of the method: (§4)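 Mouse peritoneal macrophages in DMEM + 10% heat-inactivated FBS, penicillin/streptomycin; 1 × 10^5 cells per well on coverslips, adhered overnight at 37 °C, 5% CO2, non-adherent cells washed off. Infected overnight with late-log promastigotes at parasite:macrophage 40:1. Compound exposure 72 h at 37 °C; Giemsa stain, amastigotes per 100 macrophages counted, IC50 derived; means ± SD of 3–4 independent experiments.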

Leishmania donovani [12] = experiment: Antileishmanial activity against miltefosine resistant Leishmania donovani HU3MILR40 amastigotes infected in mouse peritoneal macrophage assessed as inhibition of parasite growth incubated for 72 hrs by giemsa staining based analysis; type: functional, organism-based; summary of the method: as §4
[13] = Cytotoxicity against mouse peritoneal macrophage assessed as inhibition of cell growth incubated for 72 hrs by giemsa staining based analysis; type: toxicity; settings: peritoneal macrophages
[14] = Selectivity ratio of IC50 for cytotoxicity against mouse peritoneal macrophage assessed as inhibition of cell growth to IC50 for antileishmanial activity against miltefosine resistant Leishmania donovani HU3MILR40 amastigotes infected in mouse peritoneal macrophage assessed as inhibition of parasite growth; type: toxicity, cell-based; settings: peritoneal macrophages, read-out: Ratio IC50
[15] = Hepatotoxicity against mouse TAMH cells assessed as cell viability at 7.8 to 125 uM incubated for 24 to 48 hrs by MTT assay; type: toxicity, cell-based; settings: dose lower 7.8 µM, time lower 24 hrs, dose upper 125 µM, time upper 48 hrs, read-out: Activity
Summary of the method: (§5)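 TAMH mouse liver cells in FCS-free DMEM/F12 with 5% PANEXIN NTA, 10 mM nicotinamide and gentamicin. Seeded at 20 000/well and attached 24 h at 37 °C, 5% CO2. DMSO-diluted compounds were applied for 24 or 48 h. MTT was added for 4 h, formazan dissolved in DMSO and A570 read. Viability was background-corrected and expressed relative to DMSO controls; mean ± SD, ≥3 experiments.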

hERG (KCNH2) [16] = biological target: T2, hERG (KCNH2) (Homo sapiens, UniProt Q12809); experiment: (§6) Inhibition of human ERG stably overexpressed in HEK293 cells assessed as remaining activity at 6 uM incubated for 30 mins by FLIPR assay; type: toxicity, cell-based; settings: HEK293 cells stably overexpressing hERG, read-out: Activity
Summary of the method: (§7)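 HEK-293 cells stably expressing hERG, seeded at 60 000/well and grown 24 h. Compounds were added in DMSO (final 0.5%) and incubated 30 min in the dark. After 20 s baseline, Tl+ stimulus (3 mM) was added and fluorescence (ex 485/em 535 nm) recorded for 2.5 min.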

hERG (KCNH2) [17] = biological target: T2, hERG (KCNH2); experiment: Inhibition of human ERG stably overexpressed in HEK293 cells at 100 uM incubated for 30 mins by FLIPR assay; type: toxicity, cell-based; settings: HEK293 cells stably overexpressing hERG; summary of the method: as §7
hERG (KCNH2) [18] = biological target: T2, hERG (KCNH2); experiment: Inhibition of human ERG stably overexpressed in HEK293 cells assessed as remaining activity at 25 uM incubated for 30 mins by FLIPR assay; type: toxicity, cell-based; settings: HEK293 cells stably overexpressing hERG, read-out: Activity; summary of the method: as §7
[19] = Hepatotoxicity against mouse TAMH cells assessed as cell viability at 125 uM incubated for 48 hrs by MTT assay; type: toxicity, cell-based; summary of the method: as §5
[20] = Hepatotoxicity against human HepG2 cells assessed as cell viability at 125 uM incubated for 48 hrs by MTT assay; type: toxicity, cell-based; settings: hepg2, 48 h, 125 µM
Summary of the method: (§8)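 HEP-G2 cells in RPMI 1640 + 10% heat-inactivated FBS, penicillin/streptomycin. Seeded at 15 000/well and attached 24 h at 37 °C, 5% CO2. Compounds were serially diluted in DMSO, with 24 or 48 h exposure. MTT (2.5 mg/mL solution) was added for 4 h, formazan dissolved in DMSO and A570 read. Viability was background-corrected against DMSO-treated cell controls; mean ± SD, ≥3 experiments.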

Leishmania donovani [21] = experiment: Antileishmanial activity against miltefosine resistant Leishmania donovani HU3MILR40 amastigotes infected in mouse peritoneal macrophage assessed as inhibition of parasite growth at 1.5 uM incubated for 72 hrs by giemsa staining based analysis; type: functional, organism-based
Summary of the method: (§9)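 Adherent mouse peritoneal macrophages on coverslips infected overnight with late-log HU3MILR40 promastigotes (40 parasites per macrophage), then exposed to compound at a single fixed concentration in DMEM + 10% FBS for 72 h at 37 °C. Giemsa-stained coverslips imaged at 1000×; amastigotes per 100 macrophages counted versus DMSO control; mean ± SD of three independent experiments, Student's t-test.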

[22] = Hepatotoxicity against mouse TAMH cells assessed as reduction in cell viability at 125 uM incubated for 24 hrs by MTT assay; type: toxicity, cell-based; summary of the method: as §5
[23] = Hepatotoxicity against human HepG2 cells assessed as reduction in cell viability at 125 uM incubated for 24 hrs by MTT assay; type: toxicity, cell-based; settings: hepg2, 24 h; summary of the method: as §8
[24] = biological target: T1, Voltage-gated inwardly rectifying potassium channel KCNH2; experiment: as §6; type: toxicity, cell-based; settings: hek293, 0.5 h, 6 µM; summary of the method: as §7
Leishmania donovani [25] = experiment: Antileishmanial activity against miltefosine resistant Leishmania donovani HU3MILR40 amastigotes infected in mouse peritoneal macrophage assessed as inhibition of parasite growth at 20 uM incubated for 72 hrs by giemsa staining based analysis; type: functional, organism-based; summary of the method: as §9

T2 sequence (Q12809 whole entry): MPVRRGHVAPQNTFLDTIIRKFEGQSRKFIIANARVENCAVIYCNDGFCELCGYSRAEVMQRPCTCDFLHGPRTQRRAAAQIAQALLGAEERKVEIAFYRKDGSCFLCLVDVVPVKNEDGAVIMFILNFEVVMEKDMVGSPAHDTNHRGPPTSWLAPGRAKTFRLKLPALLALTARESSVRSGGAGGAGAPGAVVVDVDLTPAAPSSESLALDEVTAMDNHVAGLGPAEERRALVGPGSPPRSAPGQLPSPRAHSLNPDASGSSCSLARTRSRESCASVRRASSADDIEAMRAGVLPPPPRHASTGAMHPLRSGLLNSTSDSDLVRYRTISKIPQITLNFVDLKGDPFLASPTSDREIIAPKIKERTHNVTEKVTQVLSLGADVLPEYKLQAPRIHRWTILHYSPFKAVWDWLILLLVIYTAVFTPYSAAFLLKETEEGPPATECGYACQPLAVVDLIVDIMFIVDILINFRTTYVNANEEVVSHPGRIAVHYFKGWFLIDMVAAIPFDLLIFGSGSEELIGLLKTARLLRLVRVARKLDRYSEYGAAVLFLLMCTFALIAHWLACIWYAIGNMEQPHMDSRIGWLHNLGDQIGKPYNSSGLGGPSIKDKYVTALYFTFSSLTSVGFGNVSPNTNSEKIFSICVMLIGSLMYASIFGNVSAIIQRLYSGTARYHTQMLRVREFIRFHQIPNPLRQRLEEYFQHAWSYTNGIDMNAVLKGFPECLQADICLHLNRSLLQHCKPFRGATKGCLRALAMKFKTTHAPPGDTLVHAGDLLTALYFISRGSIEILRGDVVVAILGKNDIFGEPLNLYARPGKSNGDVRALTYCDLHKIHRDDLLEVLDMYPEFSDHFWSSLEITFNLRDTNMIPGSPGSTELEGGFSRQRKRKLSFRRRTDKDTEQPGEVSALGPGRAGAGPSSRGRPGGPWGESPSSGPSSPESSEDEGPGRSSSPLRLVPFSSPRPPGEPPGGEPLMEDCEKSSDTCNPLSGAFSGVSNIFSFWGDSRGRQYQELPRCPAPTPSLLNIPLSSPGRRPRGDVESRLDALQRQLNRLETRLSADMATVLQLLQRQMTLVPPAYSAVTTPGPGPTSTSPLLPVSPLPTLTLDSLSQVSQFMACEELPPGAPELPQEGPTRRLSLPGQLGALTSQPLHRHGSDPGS
T1 sequence (Q12809 whole entry): as above

SMILES	IC50 (Leishmania amazonensis [1]) [µM]	IC50 (Leishmania braziliensis [2]) [µM]	IC50 (Leishmania major) [µM]	IC50 (Leishmania donovani [3]) [µM]	IC50 (Leishmania donovani [4]) [µM]	IC50 at 72 h [5] [µM]	IC50 (RAW264.7) [µM]	IC25 [6] [µM]	remaining at 32 min, 20 µM [7] [%]	remaining at 32 min, 20 µM [8] [%]	IC50 (Leishmania amazonensis [9]) [µM]	IC50 (Leishmania braziliensis [10]) [µM]	IC50 (Leishmania donovani [11]) [µM]	IC50 (Leishmania donovani [12]) [µM]	IC50 at 72 h [13] [µM]	selectivity ratio [14]	viability at up to 125 µM [15] [%]	activity at 0.5 h, 6 µM (hERG (KCNH2) [16]) [%]	other results
CSc1ccc(OC[C@H]2Cn3cc([N+](=O)[O-])nc3O2)cc1	1.9	1.4	5.7	1.1	0.4	> 100	> 95.3	3.1	64.7	92.1	0.7	1	0.4	0.6	> 86	> 143	> 50	46	
CSc1ccc(CCc2ncc([N+](=O)[O-])n2CCO)cc1	> 20	> 20	> 20	> 20	> 20	> 100	> 100	6	20.5	76.8							> 50		inhibition at 0.5 h, 100 µM (hERG (KCNH2) [17]): 100%
CSc1ccc(OCc2nccn2C)cc1	> 20	> 20	> 20	> 20	> 20	> 100	> 91.1	34.5	100	100							> 50		activity at 0.5 h, 25 µM (hERG (KCNH2) [18]): 83%
Cn1c([N+](=O)[O-])cnc1COc1ccc(S(C)(=O)=O)cc1 [FEXINIDAZOLE SULFONE]	9.4	5.9	1.7	3.8	5.6	> 100	> 100	42.2	100	100							> 50		Activity [19]: Non-toxic; Activity [20]: Non-toxic
CSc1ccc(OC[C@@H]2Cn3cc([N+](=O)[O-])nc3O2)cc1	1.2	1.4	3.1	1.1	0.5	> 92.2	> 68.5	> 6.2	67.5	97	0.6	0.5	0.4	0.4	> 88	> 220	> 50	87	Activity (Leishmania donovani [21]): Active
C[S+]([O-])c1ccc(OCC2Cn3cc([N+](=O)[O-])nc3O2)cc1 (racemic)	> 20	> 20	> 20	10.2	7.1	> 100	> 100	30.1	100	100							56		Activity [22]: 58%; Activity [23]: 40.8%; inhibition (INH) [24]: Not_active
CCCCCCCCCCCCCCCCOP(=O)([O-])OCC[N+](C)(C)C [MILTEFOSINE]	22	17.8	7	6.9	> 40	81.5	9.9				9.6	3.2	2.7	> 20	> 40				Activity (Leishmania donovani [25]): inactive
CSc1ccc(OCC2Cn3cc([N+](=O)[O-])nc3O2)cc1 (racemic)	1.8	1.5	3.4	1	0.4	> 100	> 100	2.9	55.8	90.4	0.7	0.7	0.3	0.4	> 100	> 250	> 50	81	Activity (Leishmania donovani [21]): Active
